Active and inactive are the calls of the source. No cut-off for these calls is given here. A value given as a limit tells only on which side of the number the result lay.

For data set [1], the system named is MDA-MB-231. The experiment in a line: Antitumor activity against human MDA-MB-231 cells xenografted in SCID mouse assessed as tumor growth inhibition at 40 mg/kg, po qd for 15 days and measured every 3 days. The settings on record: MDA-MB-231, po, 360 h, time 15 day. The format is functional. The procedure, abridged: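 SCID mice (5−6 weeks) injected subcutaneously with 100 μL of cells at 5 × 10^7/mL. At 150−200 mm3 mice randomized, 6 per group. Oral compounds given in water with 25% PEG400 plus 5% DMSO; paclitaxel given 10 mg/kg/week iv. Tumor volume a×b²/2 and body weight measured every 3 days. Inhibition rate (c−d)/c×100% against vehicle control.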

The nature of data set [2]: Toxicity in SCID mouse xenografted with MDA-MB-231 cells assessed as animal death at 40 mg/kg, po qd for 15 days. The format is organism-based. The settings on record: in vivo, dose 40 mg/kg/day, time 15 day, read-out: Activity.
Data set [3] can be described thus: Cmax in Sprague-Dawley rat at 10 mg/kg, po administered via gavage by LC-MS analysis. It is filed as ADME, organism-based. More on the design: route oral, dose 10 mg/kg. The note with it: in vivo.
The nature of data set [4]: Metabolic stability in rat liver microsomes assessed as parent compound remaining at 1 uM measured after 60 mins in presence of NADPH by HPLC-MS/MS analysis. It is filed as ADME, Microsome. The settings on record: read-out: Stabilty. A digest of the protocol:
(§1)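 Compound at 1 μM incubated with 0.5 mg/mL liver microsomes and 1 mM NADPH. Samples taken at 0, 10, 15, 30, 45 and 60 min and quenched with acetonitrile. After centrifugation, supernatant analysed by HPLC-MS/MS, with percent parent remaining relative to the 0 min area.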
(Liver microsomes are vesicles of endoplasmic reticulum, rich in cytochrome P450 enzymes.)

The nature of data set [5]: Metabolic stability in monkey liver microsomes assessed as parent compound remaining at 1 uM measured after 60 mins in presence of NADPH by HPLC-MS/MS analysis. The format is ADME, Macaca mulatta, Microsome. The settings on record: rhesus monkey, read-out: Stabilty. The procedure, abridged:
as §1

For data set [6], the target named is Fibroblast growth factor receptor 3 (Homo sapiens, UniProt P22607). The experiment in a line: Inhibition of human recombinant FGFR3 (447 to 761 residues) using poly(Glu,Tyr)4:1 as substrate incubated for 40 mins in presence of [gamma33P-ATP] by radiometric scintillation counting analysis. A digest of the protocol: (§2)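 Radiometric kinase assay run as an external profiling service, with ATP at the Km of each kinase. IC50 values are means of two independent experiments.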

A short description of data set [7]: Inhibition of human recombinant EPHB2 A848S/K918E mutant (560 to end residues) using poly(Glu,Tyr)4:1 as substrate incubated for 40 mins in presence of [gamma33P-ATP] by radiometric scintillation counting analysis. A digest of the protocol:
as §2

In another data set the target is Ephrin type-A receptor 4 (Homo sapiens, UniProt P54764). The experiment in a line: Inhibition of human recombinant EPHA4 (601 to 892 residues) using poly(Glu,Tyr)4:1 as substrate incubated for 40 mins in presence of [gamma33P-ATP] by radiometric scintillation counting analysis. A digest of the protocol:
as §2

Another data set relates to HCC1937. The data set can be described thus: Antiproliferative activity against human HCC1937 cells assessed as reduction in cell viability incubated for 72 hrs by MTT assay. The format is functional, cell-based. The note with it: HCC1937, 72 h. A digest of the protocol: (§3)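 MTT viability assay. ATCC cell lines were grown in designated medium with 10% FBS at 37 °C, 5% CO2. Cells seeded at 1500−30000 per well and incubated 24 h, then exposed to compound (0−10 μg/mL) for 72 h. MTT added for 2−4 h. Formazan dissolved in DMSO (adherent) or acidified SDS overnight (suspension), absorbance read at 570 nm. Triplicates; IC50 calculated.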
(Tetrazolium assays rely on reduction of a dye to a coloured formazan, in cell work by metabolically active cells.)

The test system of a further data set is MDA-MB-415. The data set can be described thus: Antiproliferative activity against human MDA-MB-415 cells assessed as reduction in cell viability incubated for 72 hrs by MTT assay. The format is functional, cell-based. The settings on record: MDA-MB-415, 72 h. The procedure, abridged: as §3
The test system of the next data set is PC-9. The experiment in a line: Antiproliferative activity against human PC-9 cells assessed as reduction in cell viability incubated for 72 hrs by MTT assay. The note with it: PC-9, 72 h. The format is functional, cell-based. A digest of the protocol:
as §3

The next data set concerns A-375. The experiment in a line: Antiproliferative activity against human A-375 cells assessed as reduction in cell viability incubated for 72 hrs by MTT assay. The format is functional, cell-based. The note with it: A-375, 72 h. A digest of the protocol:
as §3

The test system of another data set is MIA PaCa-2. The data set can be described thus: Antiproliferative activity against human MIA PaCa-2 cells assessed as reduction in cell viability incubated for 72 hrs by MTT assay. It is filed as functional, cell-based. The note with it: MIA PaCa-2, 72 h. A digest of the protocol: as §3
Another data set has as its system HT-29. The data set can be described thus: Antiproliferative activity against human HT-29 cells assessed as reduction in cell viability incubated for 72 hrs by MTT assay. The format is functional, cell-based. The settings on record: HT-29, 72 h. A digest of the protocol: as §3
Data set [8] concerns MDA-MB-231. The data set can be described thus: Induction of apoptosis in human MDA-MB-231 cells assessed as necrotic cells at 0.01 uM incubated for 24 hrs by annexin V-FITC and propidium iodide staining based flow cytometry analysis (reference value: 0.2 %). The format is functional.
In data set [9] the test system is MDA-MB-231. The experiment in a line: Induction of apoptosis in human MDA-MB-231 cells assessed as live cells at 0.03 uM incubated for 24 hrs by annexin V-FITC and propidium iodide staining based flow cytometry analysis (reference value: 96.95 %). It is filed as functional. (In general: In flow cytometry, cells or beads pass a laser one at a time.)
Data set [10] relates to MDA-MB-231. The experiment in a line: Increase in cleaved caspase-3 level in human MDA-MB-231 cells incubated for 20 hrs by Western blot analysis. It is filed as functional, cell-based. The note with it: dose 0.01-0.3 µM. A digest of the protocol: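 MDA-MB-231 cells given a concentration series for 20 h at 37 °C. Cells lysed in RIPA with protease cocktail, cleared at 12000 rpm, 4 °C. Protein quantified by Bradford, equal amounts run on SDS-PAGE, transferred to PVDF and immunoblotted.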

Another data set concerns Mus musculus. The data set can be described thus: In vivo inhibition of Src in SCID mouse xenografted with human MDA-MB-231 cells assessed as reduction in phosphorylation of Src in tumor tissue at 40 mg/kg, po QD for 21 days by immunohistochemical analysis. The settings on record: dose 40.0 mg/kg/day, time 21.0 day. It is filed as functional, organism-based. The procedure, abridged: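 Tumors taken from xenografted SCID mice dosed orally at 40 mg/kg/q.d. or given control; mice euthanized at set times. Tumors formalin-fixed and paraffin-embedded, stained by immunohistochemistry for phospho-proteins, and imaged by light microscopy.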

The species named for a further data set is Danio rerio. The data set can be described thus: Antiangiogenesis activity in EGFP-labelled zebrafish embryo assessed as reduction in formation of major cranial vessel at 1.25 to 5 uM incubated for overnight by fluorescence microscopic analysis. The format is functional, organism-based. The note with it: dose 1.25-5 µM. The procedure, abridged:
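Transgenic FLK:EGFP zebrafish kept at 28 °C, pH 7.2−7.4, 14 h light/10 h dark. Embryos at 30 hpf incubated overnight with compound at 1.25, 2.5 or 5 μM beside a blank control. Fish anaesthetized, then vessels imaged by fluorescence microscopy.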

A short description of data set [11]: Acute toxicity in Sprague-Dawley rat assessed as histopathological changes in heart at 100 mg/kg, po administered as single dose measured after 24 hrs by H and E staining based light microscope analysis. The settings on record: in vivo. The format is organism-based. A digest of the protocol:
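Sprague-Dawley rats received a single oral dose of 100 mg/kg in sterile water with 25% (v/v) PEG400 plus 5% DMSO. Organs were examined by histology and immunohistochemistry for pathological changes. Behaviour and side effects were checked daily.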

For data set [12], the system named is MDA-MB-231. The data set can be described thus: Inhibition of Fra1 expression in human MDA-MB-231 cells at >0.03 uM incubated for 20 hrs by Western blot analysis. The format is functional, cell-based. The settings on record: dose microM >0.03, time 20.0 hrs. The procedure, abridged: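 MDA-MB-231 cells treated with a series of concentrations for 20 h at 37 °C. Cells washed with ice-cold saline and lysed in RIPA buffer with protease cocktail. Lysates cleared at 12000 rpm for 10 min at 4 °C and protein quantified by Bradford. Equal protein separated by SDS-PAGE, transferred to PVDF and probed with antibodies.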

Ephrin type-A receptor 4, sequence (P54764 whole entry, the tested form may be a part): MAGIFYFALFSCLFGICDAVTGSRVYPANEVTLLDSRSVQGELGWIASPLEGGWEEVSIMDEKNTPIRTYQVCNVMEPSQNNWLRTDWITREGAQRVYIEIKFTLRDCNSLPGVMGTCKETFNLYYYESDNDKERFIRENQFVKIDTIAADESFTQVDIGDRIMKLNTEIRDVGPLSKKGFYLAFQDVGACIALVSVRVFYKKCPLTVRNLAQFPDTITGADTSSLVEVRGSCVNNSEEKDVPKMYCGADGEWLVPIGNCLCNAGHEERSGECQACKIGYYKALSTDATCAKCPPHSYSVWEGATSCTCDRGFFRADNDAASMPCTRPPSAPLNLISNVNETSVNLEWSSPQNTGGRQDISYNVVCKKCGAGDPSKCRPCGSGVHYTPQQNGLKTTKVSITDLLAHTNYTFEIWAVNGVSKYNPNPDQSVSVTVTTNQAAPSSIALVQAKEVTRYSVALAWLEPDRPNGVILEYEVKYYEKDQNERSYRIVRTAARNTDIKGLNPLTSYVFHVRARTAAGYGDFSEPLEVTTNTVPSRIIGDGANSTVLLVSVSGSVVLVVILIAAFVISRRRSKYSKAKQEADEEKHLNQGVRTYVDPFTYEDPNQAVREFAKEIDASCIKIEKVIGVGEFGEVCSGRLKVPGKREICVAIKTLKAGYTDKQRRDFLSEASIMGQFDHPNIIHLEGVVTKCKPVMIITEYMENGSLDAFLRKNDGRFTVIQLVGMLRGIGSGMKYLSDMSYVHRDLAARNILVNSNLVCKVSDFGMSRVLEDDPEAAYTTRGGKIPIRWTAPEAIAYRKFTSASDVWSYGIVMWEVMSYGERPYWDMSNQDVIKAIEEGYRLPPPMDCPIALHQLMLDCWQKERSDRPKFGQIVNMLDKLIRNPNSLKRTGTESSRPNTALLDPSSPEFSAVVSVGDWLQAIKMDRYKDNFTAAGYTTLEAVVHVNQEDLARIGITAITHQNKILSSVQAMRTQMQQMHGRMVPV
Fibroblast growth factor receptor 3, sequence (P22607 whole entry, the tested form may be a part): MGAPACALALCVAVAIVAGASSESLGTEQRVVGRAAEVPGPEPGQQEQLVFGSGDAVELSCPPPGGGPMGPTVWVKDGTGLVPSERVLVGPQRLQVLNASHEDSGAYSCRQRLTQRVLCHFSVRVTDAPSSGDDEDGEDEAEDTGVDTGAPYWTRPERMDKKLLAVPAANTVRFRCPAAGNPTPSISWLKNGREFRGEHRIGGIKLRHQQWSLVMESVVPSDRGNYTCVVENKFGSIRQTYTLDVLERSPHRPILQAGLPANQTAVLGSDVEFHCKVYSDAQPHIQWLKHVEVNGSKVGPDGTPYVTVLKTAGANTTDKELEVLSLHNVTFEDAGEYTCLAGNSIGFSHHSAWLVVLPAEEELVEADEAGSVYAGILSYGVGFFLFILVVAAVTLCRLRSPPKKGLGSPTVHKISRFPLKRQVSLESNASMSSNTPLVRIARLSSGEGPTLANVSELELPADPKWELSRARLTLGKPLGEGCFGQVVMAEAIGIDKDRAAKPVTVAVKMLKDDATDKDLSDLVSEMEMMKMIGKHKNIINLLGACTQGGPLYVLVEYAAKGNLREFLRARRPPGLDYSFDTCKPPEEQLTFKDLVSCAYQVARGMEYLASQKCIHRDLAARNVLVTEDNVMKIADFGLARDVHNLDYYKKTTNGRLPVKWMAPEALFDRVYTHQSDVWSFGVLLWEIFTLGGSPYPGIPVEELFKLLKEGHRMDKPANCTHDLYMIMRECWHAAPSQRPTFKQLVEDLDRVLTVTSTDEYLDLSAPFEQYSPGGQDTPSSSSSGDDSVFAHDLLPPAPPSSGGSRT

Consider `Cc1ccc(NC(=O)c2ccc(C)c(C(F)(F)F)c2)cc1C#Cc1nn([C@H]2CC[C@H](O)CC2)c2ncnc(N)c12`, for which the inhibition in vivo at 40 mg/kg/day in the data set on MDA-MB-231 [1] worked out at 96.2%. In addition, the mortality at 360 h in [2] came out at 0%. The compound further yielded a Cmax in [3] of 143 ng/mL. Moreover, the remaining at 1 h, 1 µM in data set [4] and in [5] was greater than 90% in each case. Moreover, the IC50 in data set [6] is 120 nM; in [7] it was 33 nM; at Ephrin type-A receptor 4 it was 227 nM; in the data set with HCC1937 it was 455 nM; in the data set with MDA-MB-415, 10000 nM; in the data set with PC-9, 152 nM. Also, the IC50 in the data set on A-375 was 31 nM; in the data set with MIA PaCa-2 it was less than 600 nM; with HT-29, 231 nM. For the same compound, the Activity was 0.42% in the data set on MDA-MB-231 [8], 78.36% in the data set on MDA-MB-231 [9], “Dose-dependent effect” with MDA-MB-231 [10] and “Non-Toxic” in [11]. In addition, the inhibition result with Mus musculus and in the data set with MDA-MB-231 [12] was “Active” in each case. Besides, the outcome in the data set filed under Danio rerio was inactive.

One may read the inhibition in vivo as how much of the control response was suppressed. As a reminder, the Cmax is the peak of the concentration-time curve. The IC50 is the midpoint of a concentration-inhibition curve.

Source of the values: ChEMBL document CHEMBL4765233, “From Lead to Drug Candidate: Optimization of 3-(Phenylethynyl)-1H-pyrazolo[3,4-d]pyrimidin-4-amine Derivatives as Agents for the Treatment of Triple Negative Breast Cancer” (J Med Chem, 2016).
